High-throughput results as filed in PubChem.
Most compounds without a hit are left out; they make up all but 3.8% or so of the library.
hERG protect – shields human hERG channel from block by proarrhythmic agents; activation (rescue from dofetilide block), less the hit threshold, % at 10 µM; Q12809; CHO-hERG, FluxOR thallium flux, dofetilide IC70 present; 310,000 compounds, 0.51% hits;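 active = activation above the mean of controls blocked by dofetilide plus 5 SD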;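 note: thallium influx through hERG after potassium depolarization seen as dye fluorescence rise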
Target sequence (Q12809 whole entry, looked up): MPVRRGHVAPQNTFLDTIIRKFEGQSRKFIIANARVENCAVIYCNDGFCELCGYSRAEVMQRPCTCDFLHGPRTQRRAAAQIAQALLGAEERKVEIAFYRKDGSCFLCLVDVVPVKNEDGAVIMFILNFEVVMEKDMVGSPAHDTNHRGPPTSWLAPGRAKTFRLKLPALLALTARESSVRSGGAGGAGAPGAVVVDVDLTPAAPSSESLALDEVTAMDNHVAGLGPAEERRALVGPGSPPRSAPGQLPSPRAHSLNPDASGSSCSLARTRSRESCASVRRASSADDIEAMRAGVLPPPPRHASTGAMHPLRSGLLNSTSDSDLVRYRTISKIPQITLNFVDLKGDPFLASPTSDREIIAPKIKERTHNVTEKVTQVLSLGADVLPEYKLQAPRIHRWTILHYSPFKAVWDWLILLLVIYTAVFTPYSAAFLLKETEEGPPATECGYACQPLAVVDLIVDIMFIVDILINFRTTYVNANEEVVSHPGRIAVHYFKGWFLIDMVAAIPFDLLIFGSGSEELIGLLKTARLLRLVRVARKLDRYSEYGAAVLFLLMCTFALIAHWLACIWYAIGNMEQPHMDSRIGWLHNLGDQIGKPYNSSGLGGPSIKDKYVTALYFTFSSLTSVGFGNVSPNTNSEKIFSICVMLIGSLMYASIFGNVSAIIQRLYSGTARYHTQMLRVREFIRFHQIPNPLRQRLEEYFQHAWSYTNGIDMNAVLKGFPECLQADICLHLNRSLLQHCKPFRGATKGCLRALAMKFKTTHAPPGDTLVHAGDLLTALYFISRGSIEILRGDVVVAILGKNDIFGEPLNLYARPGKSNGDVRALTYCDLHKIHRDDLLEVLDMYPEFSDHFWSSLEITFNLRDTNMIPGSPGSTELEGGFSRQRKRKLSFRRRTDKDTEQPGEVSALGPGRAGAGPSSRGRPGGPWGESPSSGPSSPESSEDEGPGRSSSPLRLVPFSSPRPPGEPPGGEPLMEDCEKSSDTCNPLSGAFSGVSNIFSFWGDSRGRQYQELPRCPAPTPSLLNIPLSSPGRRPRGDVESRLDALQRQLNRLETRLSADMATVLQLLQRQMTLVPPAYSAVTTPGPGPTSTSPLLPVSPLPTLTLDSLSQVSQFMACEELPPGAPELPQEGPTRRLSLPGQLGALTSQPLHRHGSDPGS
KCNK3 inh – human KCNK3 channel inhibition, primary screen. B-score at 10 µM. AID 602410. CHO-KCNK3 thallium flux, FluxOR fluorescence; hits give low values. O14649. 340,000 compounds, 0.84% hits;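 active = B-score under library mean minus 4 SD, starting fluorescence ratio at most library mean plus 5 SD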;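 note: more negative B-score means stronger inhibition of thallium flux through KCNK3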
KCNQ1 act – potentiates or activates the human KCNQ1 potassium channel; P51787; 310,000 compounds, 0.35% hits; AID 2648; B-score at 10 µM; CHO-K1 KCNQ1, thallium flux FluxOR fluorescence; hits give high values;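 active = fluorescence ratio B-score, a plate-corrected score, at least three library SD, with initial intensity B-score within 5 SD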
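Test system: CHO-K1 cells stably expressing KCNQ1 / Medium: assay buffer / Also added: depolarizing K+/Tl+ stimulus, K2SO4 and Tl2SO4 each 12.5 mM in 5x stock / Incubation: 90 min dye loading and 20 min compound exposure, both at room temperature / Signal: thallium influx via FluxOR fluorescence, kinetic imaging / Evaluation: B score of baseline-normalized fluorescence ratio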
KCNQ1 block – inhibitors of human KCNQ1 potassium channel. P51787. CHO-K1 KCNQ1, FluxOR thallium flux fluorescence; hits give high values. B-score at 10 µM. 310,000 compounds, 1.3% hits. AID 2642;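 active = compounds whose thallium flux B-score, printed positive for inhibition, exceeds three library SD while starting fluorescence stays within three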;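 note: channel opened by potassium depolarization with thallium stimulus after 20 min compound exposure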
KCNK9 inh – blocks the human KCNK9 two-pore domain potassium channel. Q9NPC2. HEK293 KCNK9, FluxOR thallium flux fluorescence; hits give low values. B-score at 10 µM. 310,000 compounds, 1.2% hits. AID 488922;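 active = ratio B-score over 3 SD below the library mean, with starting fluorescence within 5 SD of its mean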;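 note: negative B-score means less thallium flux so channel inhibition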
Kir21 block – blocks the mouse Kir2.1 inward-rectifier potassium channel | B-score at 10 µM | HEK293-Kir2.1, FluxOR thallium flux fluorescence; hits give low values | 310,000 compounds, 0.85% hits | AID 1672 | P35561;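 active = fluorescence ratio B-score at or below minus 3 SD of library scores, with starting-brightness B-score within 2 SD, cut at about -4.2 in these data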;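 note: channel flux triggered by added potassium and thallium sulfate stimulus; B-score of peak minus minimum fluorescence over baseline after thallium stimulus; more negative B-score means stronger Kir2.1 block with less thallium influx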
KCNK9 block conf – human KCNK9 inhibitor confirmation. shares compounds with KCNK9 inh. HEK293 KCNK9 cells, FluxOR thallium flux fluorescence. inhibition, % at 10 µM. 4,900 compounds, 43% hits. AID 492992;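 active = thallium signal inhibited by more than 5 SD of the compound-free buffer control wells, on both duplicate plates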;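 note: 0% = assay buffer control wells without compound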
Kir21 sel – tests whether KCNK9 modulators also affect mouse Kir2.1; inhibition, % at 10 µM; shares compounds with KCNK9 inh; AID 492993; Kir2.1 cells, FluxOR thallium flux fluorescence; 4,900 compounds, 4% hits;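 active = thallium signal drop more than 5 SD beyond the mean of the no-compound control wells, seen in both duplicate plates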;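 note: signal is fluorescence rise after thallium addition divided by baseline fluorescence; plate controls were assay buffer only for no effect and full block by chlorpromazine control for full effect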
HEK293 Tl ctr – second counter-screen for KCNK9 modulators: effect in non-induced cells | shares compounds with KCNK9 inh | non-induced KCNK9-HEK293, FluxOR thallium flux | inhibition, % at 10 µM | 4,900 compounds, 40% hits;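 active = thallium signal drop beyond 5 SD of the untreated control mean, on both duplicate plates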;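 note: plate controls were buffer only IC0 wells for no effect and SID17386958 at its maximal inhibitory level for full effect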
KCNK3 inh conf – human KCNK3 channel inhibition, confirmation assay; shares compounds with KCNK3 inh; CHO-KCNK3 thallium flux, FluxOR fluorescence; 0% buffer, 100% carvedilol maximal block; ratio percent of control, % at 10 µM; 2,400 compounds, 99% hits; AID 651638;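 active = ratio percent of control, averaged over triplicates, above buffer control mean plus 5 SD, cut at about 64% in these data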;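 note: ratio is the fluorescence rise from min to max over baseline after thallium stimulus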
KCNK3 uninduced – counter-screen for KCNK3 inhibitors: effect in non-induced cells | shares compounds with KCNK3 inh | non-induced KCNK3 parental cells, FluxOR thallium flux; hits give low values | thallium flux ratio (lower = more inhibition) at 10 µM | 2,400 compounds, 40% hits | AID 651747;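 active = thallium flux ratio, averaged over three wells, more than 5 SD below the buffer control mean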;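 note: host cells are CHO cells without KCNK3 induction; ratio is peak minus trough fluorescence over baseline then normalized to buffer controls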
* = called active by the depositor; i = inactive; x = no result shown.

SMILES | hERG protect | KCNK3 inh | KCNQ1 act | KCNQ1 block | KCNK9 inh | Kir21 block | KCNK9 block conf | Kir21 sel | HEK293 Tl ctr | KCNK3 inh conf | KCNK3 uninduced
COc1cccc(OCCn2cc(C(=O)c3ccco3)c3ccccc32)c1 | -18 | -12* | i | i | -15* | -0.46 | 52%* | i | i | 119* | 0.14*
Cc1ccccc1Nc1nc(Nc2ccccc2C)nc(SC2=NCCS2)n1 | -6 | -13* | i | i | -9.9* | -1.1 | 37%* | i | 26%* | 124* | 0.12*
Cc1ccc(C)c(Nc2cc(C)nc(-c3ccccc3O)n2)c1 | -4 | -11* | i | i | -9.4* | -0.32 | 49%* | i | 40%* | 125* | 0.12*
Cc1cccc(-c2nnc(-c3cccc(NC(=O)Cc4cccs4)c3)o2)c1 | 0 | -16* | i | i | -17* | -0.13 | 54%* | i | 30%* | 148* | 0.14*
COc1ccc(C(=O)NC(=S)N(C)Cc2ccccc2)cc1Br | -6 | i | i | i | i | 1 | x | x | x | x | x
Fc1ccccc1OCC1CCCN(Cc2nc(CC3CC3)no2)C1 (configuration not stated) | -9 | i | i | i | i | 0.06 | i | i | i | x | x
CCCSc1nsc(NC(=O)C(c2ccccc2)c2ccccc2)n1 | -6 | -9* | i | 6* | -8.8* | -0.01 | 55%* | i | 42%* | 132* | 0.12*
COc1ccc(C/C(N)=N/OC(=O)COc2ccccc2C)cc1 | -6 | i | i | i | i | 0.6 | x | x | x | x | x
O=C(c1ccccc1Br)N(Cc1ccccc1)c1ccccc1 | -10 | i | i | i | i | -1.5 | x | x | x | x | x
Cc1cc(C)n(-c2ccc(C(=O)Nc3cccc(S(=O)(=O)N(C)C)c3)cc2)n1 | -16 | i | i | i | i | 0.52 | x | x | x | x | x
COC(=O)CSc1nc(N2CCCCC2)c2c(c1C#N)CCCC2 | 4 | -11* | i | i | -10* | -2 | 38%* | i | 35%* | 104* | i
Cc1cc2ncn(C3CC(=O)N(Cc4ccc(N5CCCC5=O)cc4)C3=O)c2cc1C (configuration not stated) | -10 | i | i | i | i | 0.16 | x | x | x | x | x
O=C(COC(=O)c1ccccc1NC(=O)c1ccccc1)c1ccc([N+](=O)[O-])cc1 | -7 | -9.6* | i | i | -14* | -0.73 | 73%* | i | 34%* | 104* | i
Cc1ccc(S(=O)(=O)N(C)C)cc1NC(=O)CSc1nnnn1-c1ccc(O)cc1 | -15 | -9.8* | i | i | -14* | -0.2 | 42%* | i | 26%* | 106* | i
CN(C)S(=O)(=O)c1ccc(Cl)c(NC(=O)CSc2nnnn2-c2ccc(O)cc2)c1 | -2 | -9* | i | i | -12* | -0.09 | 50%* | i | 28%* | 96* | i
CC(Oc1ccc(-c2ccccc2)c(F)c1)c1ccn(S(=O)(=O)c2ccc(F)cc2)n1 (configuration not stated) | -14 | -12* | i | i | -10* | -0.19 | 57%* | i | 42%* | 106* | i
Oc1ccc(/C=N/Nc2nccnc2Cl)c(O)c1 | 1 | i | i | i | i | -1.6 | x | x | x | x | x
Cc1ccc(CNC(=O)c2ccc(N3CCC4(CC3)CC(c3cccc(Br)c3)=NO4)c(NC(=O)c3cccc(C)c3)c2)cc1 | x | i | x | x | x | x | x | x | x | x | x
Cc1ccc(NC2CCCN(C(=O)c3ccc4[nH]ccc4c3)C2)cc1C (configuration not stated) | -6 | i | i | i | i | 1.9 | i | i | i | x | x
CCOc1cccc2sc(N(CCN(C)C)C(=O)c3ccc4ccccc4c3)nc12 | -23 | -9.6* | i | i | -9.4* | -1.4 | 36%* | i | i | 118* | i
COc1ccc(NC2CCCN(C(=O)c3cccs3)C2)cc1 (configuration not stated) | -2 | i | i | i | i | -1.1 | i | i | i | x | x
CC(=O)Nc1ccc(NC(=O)COC(=O)C2(c3ccc(Cl)cc3)CCCC2)cc1 | -4 | i | i | i | i | -0.33 | x | x | x | x | x
Cc1onc(-c2ccccc2)c1C(=O)c1c[nH]c(C(=O)NCCCN2CCOCC2)c1 | -12 | i | i | i | i | -1 | x | x | x | x | x
CCOc1ccc(S(=O)(=O)N2CCCC(C(=O)N3CCOCC3)C2)cc1C (configuration not stated) | -7 | i | i | i | i | 0.34 | x | x | x | x | x
COc1ccc(NC(=O)c2sccc2SCc2cccc(C(F)(F)F)c2)cc1 | -5 | -9.1* | i | i | -16* | -4.5* | 54%* | 34%* | 40%* | 118* | i
SMILES | hERG protect | KCNK3 inh | KCNQ1 act | KCNQ1 block | KCNK9 inh | Kir21 block | KCNK9 block conf | Kir21 sel | HEK293 Tl ctr | KCNK3 inh conf | KCNK3 uninduced
CCOC(=O)c1c(CSC(=N)N)n(-c2ccc(C)cc2)c2cc(Br)c(OC(C)=O)cc12 | -36 | -12* | i | 6* | -8.7* | -15* | i | i | i | 129* | 0.15*
COc1ccc(-c2ccc(SCC(=O)c3ccc(F)cc3)nn2)cc1OC | -19 | -9.8* | i | i | -15* | -0.66 | 64%* | i | i | 118* | i
O=S(=O)(c1ccccc1)N1N=C(c2ccc(Br)cc2)CC1c1ccco1 (configuration not stated) | -8 | -10* | i | i | -11* | 1.5 | 38%* | i | 39%* | 103* | i
CCOC(=O)c1c(NC(=O)Cn2nc(C(F)F)cc2C(F)F)sc(C)c1C | -8 | -13* | i | i | -10* | -2.6 | 57%* | i | 46%* | 107* | i
Cc1ccc(-c2csc3nc4cc(C(=O)NC5CCC(O)CC5)ccc4c(=O)n23)cc1 (configuration not stated) | -10 | i | i | i | i | -0.01 | x | x | x | x | x
Cc1c(Cl)cccc1NC(=O)CSc1ncnc2c1cnn2CCc1ccccc1 | -9 | i | i | i | i | -0.44 | x | x | x | x | x
COc1ccc(-c2[nH]c(-c3ccc4c(c3)OCO4)nc2-c2ccccc2)cc1 | -7 | -10* | i | 11* | -11* | 0.84 | 56%* | i | 35%* | 154* | 0.11*
CC1CCCC(C)N1C(=O)COC(=O)c1ccccc1O (configuration not stated) | x | i | x | x | x | x | x | x | x | x | x
